Measurements taken from ChEMBL document CHEMBL5344404, “Design and optimization of oestrogen receptor PROTACs based on 4-hydroxytamoxifen” (Eur J Med Chem, 2022).
Values belong to the molecule of their own block, whether it stands above or below them. Active and inactive are the calls of the source. The rule behind the calls is not given here.

Experiments:
[1] = target: T1, Protein cereblon/Estrogen receptor (Homo sapiens, UniProt P03372+Q96SW2); test: PROTAC activity at CRBN/ERalpha in human MCF7 cells assessed as reduction in ERalpha protein level at 1 to 5 uM incubated for 24 hrs by Western blot analysis; assay type: cell-based; details: dose 1-5 µM
How it was run: (§1)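 MCF-7 breast cancer cells exposed to the PROTAC over a concentration series for 24 h. ERα in cell lysates then assessed by immunoblotting.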
Target sequence in this assay (P03372 whole entry, looked up): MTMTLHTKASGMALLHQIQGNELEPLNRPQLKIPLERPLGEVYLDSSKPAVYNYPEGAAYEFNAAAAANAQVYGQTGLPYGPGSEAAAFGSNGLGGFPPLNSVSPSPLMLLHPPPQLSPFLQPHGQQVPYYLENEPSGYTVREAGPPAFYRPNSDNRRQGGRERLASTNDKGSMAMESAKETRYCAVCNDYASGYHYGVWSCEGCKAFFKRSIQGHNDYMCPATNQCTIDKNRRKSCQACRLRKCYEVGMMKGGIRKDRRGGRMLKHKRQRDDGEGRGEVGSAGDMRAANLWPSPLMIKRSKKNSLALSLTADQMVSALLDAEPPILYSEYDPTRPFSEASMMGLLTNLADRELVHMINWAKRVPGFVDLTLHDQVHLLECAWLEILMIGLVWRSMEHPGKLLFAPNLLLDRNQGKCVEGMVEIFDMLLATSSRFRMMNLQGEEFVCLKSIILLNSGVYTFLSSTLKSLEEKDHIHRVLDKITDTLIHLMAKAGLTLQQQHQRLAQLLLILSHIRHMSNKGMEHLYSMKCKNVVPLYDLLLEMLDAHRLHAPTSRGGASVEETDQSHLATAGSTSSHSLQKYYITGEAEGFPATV
Target sequence in this assay (Q96SW2 whole entry, looked up): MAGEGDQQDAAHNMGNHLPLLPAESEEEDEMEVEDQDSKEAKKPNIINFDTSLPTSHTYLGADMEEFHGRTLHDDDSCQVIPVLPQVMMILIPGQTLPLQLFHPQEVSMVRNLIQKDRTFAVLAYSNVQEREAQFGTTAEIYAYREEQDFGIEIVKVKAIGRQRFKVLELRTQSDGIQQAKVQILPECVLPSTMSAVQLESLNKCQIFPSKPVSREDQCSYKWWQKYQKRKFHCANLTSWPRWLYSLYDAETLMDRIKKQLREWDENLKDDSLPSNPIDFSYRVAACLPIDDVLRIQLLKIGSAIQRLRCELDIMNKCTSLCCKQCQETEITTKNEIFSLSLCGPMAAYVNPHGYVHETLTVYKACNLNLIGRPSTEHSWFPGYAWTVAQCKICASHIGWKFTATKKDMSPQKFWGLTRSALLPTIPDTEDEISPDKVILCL

[2] = target: T1, Protein cereblon/Estrogen receptor; test: PROTAC activity at CRBN/ERalpha in human MCF7 cells assessed as reduction in ERalpha protein level at 1 uM measured after 1 to 12 hrs by Western blot analysis; assay type: cell-based; details: time 1-12 hrs
How it was run: (§2)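 MCF-7 cells given the PROTAC at 1 µM for periods of 1–48 h, with DMSO controls held 48 h. Cell lysates immunoblotted for ERα.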
Target sequence in this assay (P03372 whole entry, looked up): as the sequence (P03372 whole entry, looked up) above
Target sequence in this assay (Q96SW2 whole entry, looked up): as the sequence (Q96SW2 whole entry, looked up) above

[3] = target: T1, Protein cereblon/Estrogen receptor; test: PROTAC activity at CRBN/ERalpha in human MCF7 cells assessed as reduction in ERalpha protein level incubated for 24 hrs by Western blot analysis; assay type: cell-based
How it was run: (§3)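 MCF-7 cells treated 24 h across a broad concentration range. ERα quantified on Western blots and normalized to GAPDH, then plotted against PROTAC concentration to give DC50 (concentration giving 50% protein degradation). Replicates: 2 biological for the CRBN series, triplicates for the VHL series.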
Target sequence in this assay (P03372 whole entry): as the sequence (P03372 whole entry, looked up) above
Target sequence in this assay (Q96SW2 whole entry): as the sequence (Q96SW2 whole entry, looked up) above

[4] = target: T1, Protein cereblon/Estrogen receptor; test: PROTAC activity at CRBN/ERalpha in human MCF7 cells assessed as reduction in ERalpha protein level at 1 uM pretreated with bortezomib at 1 uM for 1 hr followed by compound addition for 12 hrs by Western blot analysis; assay type: cell-based
How it was run: (§4)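 Rescue assay in MCF-7 cells. Cells pre-treated 1 h with bortezomib 1 µM or MLN4924 1 µM, then given the PROTAC at 1 µM for 12 h. ERα read by immunoblot.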
Target sequence in this assay (P03372 whole entry, looked up): as the sequence (P03372 whole entry, looked up) above
Target sequence in this assay (Q96SW2 whole entry, looked up): as the sequence (Q96SW2 whole entry, looked up) above

[5] = target: T1, Protein cereblon/Estrogen receptor; test: PROTAC activity at CRBN/ERalpha in human MCF7 cells assessed as reduction in ERalpha protein level at 1 uM pretreated with MLN4924 at 1 uM for 1 hr followed by compound addition for 12 hrs by Western blot analysis; assay type: cell-based; how it was run: as §4
Target sequence in this assay (P03372 whole entry, looked up): as the sequence (P03372 whole entry, looked up) above
Target sequence in this assay (Q96SW2 whole entry, looked up): as the sequence (Q96SW2 whole entry, looked up) above

[6] = target: T1, Protein cereblon/Estrogen receptor; test: PROTAC activity at CRBN/ERalpha in human MCF7 cells assessed as reduction in ERalpha protein level at 1 uM measured after 24 hrs by Western blot analysis; assay type: cell-based; how it was run: as §2
Target sequence in this assay (P03372 whole entry, looked up): as the sequence (P03372 whole entry, looked up) above
Target sequence in this assay (Q96SW2 whole entry, looked up): as the sequence (Q96SW2 whole entry, looked up) above

[7] = target: T1, Protein cereblon/Estrogen receptor; test: PROTAC activity at CRBN/ERalpha in human MCF7 cells assessed as reduction in ERalpha protein level at 5 to 10 uM measured after 24 hrs by Western blot analysis; assay type: cell-based; details: dose 5-10 µM; how it was run: as §1
Target sequence in this assay (P03372 whole entry, looked up): as the sequence (P03372 whole entry, looked up) above
Target sequence in this assay (Q96SW2 whole entry, looked up): as the sequence (Q96SW2 whole entry, looked up) above

[8] = target: T2, von Hippel-Lindau disease tumor suppressor/Estrogen receptor (Homo sapiens, UniProt P03372+P40337); test: PROTAC activity at VHL E3 ligase/ERalpha in human MCF7 cells assessed as reduction in ERalpha protein level at 0.01 to 10 uM incubated for 24 hrs by Western blot analysis; assay type: cell-based; details: dose 0.01-10 µM
How it was run: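 MCF-7 cells incubated with the PROTAC at several concentrations for 24 h. Lysates analysed by immunoblotting for ERα.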
Target sequence in this assay (P03372 whole entry, looked up): as the sequence (P03372 whole entry, looked up) above
Target sequence in this assay (P40337 whole entry, looked up): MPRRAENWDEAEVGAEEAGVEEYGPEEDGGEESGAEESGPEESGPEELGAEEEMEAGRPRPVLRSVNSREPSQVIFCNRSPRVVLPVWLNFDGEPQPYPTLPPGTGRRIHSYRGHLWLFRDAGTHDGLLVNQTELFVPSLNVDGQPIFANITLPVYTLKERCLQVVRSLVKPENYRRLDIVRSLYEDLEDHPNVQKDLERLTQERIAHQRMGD

[9] = target: T2, von Hippel-Lindau disease tumor suppressor/Estrogen receptor; test: PROTAC activity at VHL E3 ligase/ERalpha in human MCF7 cells assessed as reduction in ERalpha protein level at 10 nM incubated for 24 hrs by Western blot analysis; assay type: cell-based
Target sequence in this assay (P03372 whole entry, looked up): as the sequence (P03372 whole entry, looked up) above
Target sequence in this assay (P40337 whole entry, looked up): as the sequence (P40337 whole entry, looked up) above

[10] = target: T2, von Hippel-Lindau disease tumor suppressor/Estrogen receptor; test: PROTAC activity at VHL E3 ligase/ERalpha in human MCF7 cells assessed as reduction in ERalpha protein level incubated for 24 hrs by Western blot analysis; assay type: cell-based; how it was run: as §3
Target sequence in this assay (P03372 whole entry): as the sequence (P03372 whole entry, looked up) above
Target sequence in this assay (P40337 whole entry): as the sequence (P40337 whole entry, looked up) above

[11] = target: T2, von Hippel-Lindau disease tumor suppressor/Estrogen receptor; test: PROTAC activity at VHL E3 ligase/ERalpha in human T47D cells assessed as reduction in ERalpha protein level at 0.01 to 10 uM incubated for 24 hrs by Western blot analysis; assay type: cell-based; details: dose 0.01-10 µM
Target sequence in this assay (P03372 whole entry, looked up): as the sequence (P03372 whole entry, looked up) above
Target sequence in this assay (P40337 whole entry, looked up): as the sequence (P40337 whole entry, looked up) above

[12] = target: T2, von Hippel-Lindau disease tumor suppressor/Estrogen receptor; test: PROTAC activity at VHL E3 ligase/ERalpha in human MCF7 cells assessed as reduction in ERalpha protein level at 2500 nM pretreated with carfilzomib at 1 uM for 30 mins followed by compound addition and measured after 6 hrs by Western blot analysis; assay type: cell-based
Target sequence in this assay (P03372 whole entry, looked up): as the sequence (P03372 whole entry, looked up) above
Target sequence in this assay (P40337 whole entry, looked up): as the sequence (P40337 whole entry, looked up) above

[13] = target: T2, von Hippel-Lindau disease tumor suppressor/Estrogen receptor; test: PROTAC activity at VHL E3 ligase/ERalpha in human MCF7 cells assessed as reduction in ERalpha protein level at 2500 nM pretreated with MLN4924 at 1 uM for 30 mins followed by compound addition and measured after 6 hrs by Western blot analysis; assay type: cell-based
Target sequence in this assay (P03372 whole entry, looked up): as the sequence (P03372 whole entry, looked up) above
Target sequence in this assay (P40337 whole entry, looked up): as the sequence (P40337 whole entry, looked up) above

[14] = target: Estrogen receptor/E3 ubiquitin-protein ligase XIAP (Homo sapiens, UniProt P03372+P98170); test: PROTAC activity at XIAP/ERalpha (unknown origin); assay type: protein assay
Estrogen receptor/E3 ubiquitin-protein ligase XIAP, sequence (P03372 whole entry): as the sequence (P03372 whole entry, looked up) above
Estrogen receptor/E3 ubiquitin-protein ligase XIAP, sequence (P98170 whole entry): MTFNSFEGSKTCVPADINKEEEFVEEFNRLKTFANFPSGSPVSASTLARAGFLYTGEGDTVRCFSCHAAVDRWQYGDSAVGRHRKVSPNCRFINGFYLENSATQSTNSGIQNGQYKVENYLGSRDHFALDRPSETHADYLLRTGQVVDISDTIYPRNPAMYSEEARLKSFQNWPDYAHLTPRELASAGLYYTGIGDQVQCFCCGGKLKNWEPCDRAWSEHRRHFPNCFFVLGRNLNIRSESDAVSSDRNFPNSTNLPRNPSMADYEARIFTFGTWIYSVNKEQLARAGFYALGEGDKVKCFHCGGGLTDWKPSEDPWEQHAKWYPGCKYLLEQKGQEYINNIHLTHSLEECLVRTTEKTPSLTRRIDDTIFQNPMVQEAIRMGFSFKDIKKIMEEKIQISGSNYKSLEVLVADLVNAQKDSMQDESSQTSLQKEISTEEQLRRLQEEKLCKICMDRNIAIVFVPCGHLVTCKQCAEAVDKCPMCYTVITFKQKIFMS

[15] = target: T2, von Hippel-Lindau disease tumor suppressor/Estrogen receptor; test: PROTAC activity at VHL/ERalpha (unknown origin); assay type: protein assay
Target sequence in this assay (P03372 whole entry): as the sequence (P03372 whole entry, looked up) above
Target sequence in this assay (P40337 whole entry): as the sequence (P40337 whole entry, looked up) above

Structure (SMILES): CC/C(=C(\c1ccc(O)cc1)c1ccc(OCCN(C)C(=O)CCc2cn(CCOCCOCCOCCNc3cccc4c3C(=O)N(C3CCC(=O)NC3=O)C4=O)nn2)cc1)c1ccccc1 (configuration not stated)
Activity [1]: Active
Activity [2]: inactive
EC50 [3]: 11.9 nM
Activity [4]: inactive
Activity [5]: inactive

Structure (SMILES): CNCC(=O)N[C@H](C(=O)N1Cc2cc(OCCOCCOCCOCCOc3ccc(Oc4c(-c5ccc(O)cc5)sc5cc(O)ccc45)cc3)ccc2C[C@H]1C(=O)N[C@@H]1CCCc2ccccc21)C(C)(C)C
EC50 [14]: < 1000 nM

Structure (SMILES): CC/C(=C(\c1ccc(O)cc1)c1ccc(OCCN(C)C(=O)COCCOCCOCCOc2cccc(C(=O)c3csc([C@@H]4CCCN4C(=O)[C@@H](NC(=O)[C@H](C)NC)C4CCCCC4)n3)c2)cc1)c1ccccc1
EC50 [14]: 10 nM

Structure (SMILES): CC[C@H](C)[C@H](NC(=O)[C@H](Cc1ccc(O)cc1)NC(=O)[C@@H]1CC(O)CN1C(=O)[C@H](C)NC(=O)[C@H](CC(C)C)NC(=O)CCCCCCC(=O)NCC(=O)OC1CC[C@H]2[C@@H]3CCc4cc(O)ccc4[C@H]3CC[C@]12C)C(=O)O (some centres not stated)
EC50 [15]: 16000 nM

Results, then the molecule that gave them:

Activity [6]: inactive
Activity [7]: Active
Structure (SMILES): CC/C(=C(\c1ccc(O)cc1)c1ccc(OCCN(C)C(=O)CCc2cn(CCOCCOCCOCCNc3cccc4c3C(=O)N(C3CCC(=O)N(C)C3=O)C4=O)nn2)cc1)c1ccccc1 (configuration not stated)

Activity [8]: inactive
Structure (SMILES): CC/C(=C(\c1ccc(O)cc1)c1ccc(OCCN(C)C(=O)CCc2cn(CCCC(=O)N[C@H](C(=O)N3C[C@@H](O)C[C@H]3C(=O)N[C@@H](C)c3ccc(-c4scnc4C)cc3)C(C)(C)C)nn2)cc1)c1ccccc1

Activity [9]: Active
EC50 [10]: 4.5 nM
Activity [11]: Active
Activity [12]: inactive
Activity [13]: inactive
Structure (SMILES): CC/C(=C(\c1ccc(O)cc1)c1ccc(OCCN(C)C(=O)CCc2cn(CCCC(=O)N[C@H](C(=O)N3C[C@H](O)C[C@H]3C(=O)N[C@@H](C)c3ccc(-c4scnc4C)cc3)C(C)(C)C)nn2)cc1)c1ccccc1

Activity [9]: Active
EC50 [10]: 5.3 nM
Activity [11]: Active
Activity [12]: inactive
Activity [13]: inactive
Structure (SMILES): CC/C(=C(\c1ccc(O)cc1)c1ccc(OCCN(C)C(=O)CCc2cn(CCCCCC(=O)N[C@H](C(=O)N3C[C@H](O)C[C@H]3C(=O)N[C@@H](C)c3ccc(-c4scnc4C)cc3)C(C)(C)C)nn2)cc1)c1ccccc1

Activity [1]: Active
Structure (SMILES): CC/C(=C(\c1ccc(O)cc1)c1ccc(OCCN(C)C(=O)CCc2cn(CCOCCNc3cccc4c3C(=O)N(C3CCC(=O)NC3=O)C4=O)nn2)cc1)c1ccccc1 (configuration not stated)
